In general, viability refers to a read-out of living cells in per cent, often relative to untreated cells.

The source made the active and inactive calls.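 The calls were made as follows, unless noted: active = viability loss from added drug above about 55%, and viability with drug at most 40%, in both replicates (limit read from the data, passing the limit was not always enough); inconclusive = both conditions met in only one replicate; inactive = neither replicate meets both conditions.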

The record followed here is PubChem BioAssay.

Assay [1] can be described thus: Her2 expression decrease, cell viability multiplex – SKBR3 breast tumor cells, AlphaScreen, ATP viability, primary screen (AID 461;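 active = Her2 level under about 52% in both replicate screens, with viability over 70% of control, limit read from the data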;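 as to Her2 level: lower value means less Her2 protein in the cells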;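 as to viability: percent of carrier control wells set as 100% viability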). Conditions: SKBR3 Her2 protein level, 18-24 h, measured here: SKBR3 viability, ATP luminescence, at 10 µM. For orientation: Alpha assays give light when donor and acceptor beads are brought close together.
Assay [2] concerns the target Receptor tyrosine-protein kinase erbB-2 (Homo sapiens) (UniProt P04626). The description is as above. Conditions: 18-24 h, at 10 µM, stronger effect = lower value.
Assay [3] is described as follows: reduced viability of SK-BR-3 breast cancer cells – cell-based, 24 h, human, pilot screen (AID 572;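 active = viability at or below 10% of carrier control in both of two separate runs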;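 also: compound exposure lasted between 18 and 24 h rather than exactly 24 h; 100% = carrier-treated control wells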). Conditions: SK-BR-3 viability, CellTiter-Glo luminescence, at 10 µM, stronger effect = lower value. For orientation: ATP-based viability assays read luminescence as a measure of living cells.
The nature of assay [4]: HUVEC growth inhibition – cell-based, human, primary screen (AID 575;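 active = viability at or below 30% in both replicate assays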;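 also: 100% = median of untreated cell wells with 0.1% DMSO on each plate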). Conditions: HUVEC proliferation, CellTiter-Glo luminescence, 72 h; at 10 µM; stronger effect = lower value. The method in brief: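 Test system: HUVEC primary cells. Quantity: 1250 endothelial cells in each well. Dosing: single-point 10 µM, DMSO 0.1% final. Incubation: 72 h treatment at 37 °C. Measured by: CTG luminescence. Control set: DMSO cell controls and MePR drug controls. Plate: collagen-coated 384-well format.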

A short description of assay [5]: H69AR cell proliferation blockers – human, duplicate replicates, primary screen (AID 580;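 active = viability at or under a set limit in both replicates, limit being median viability minus 3 SD, cut at about 48% in these data, passing the limit was not always enough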;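 also: 100% = mean luminescence of untreated wells and 0% = no signal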). Conditions: H69AR lung tumor cells viability, ATP luminescence, 72 h; at 10 µM; stronger effect = lower value.
A short description of assay [6]: MRP1 drug-resistance reversers in H69AR cells – cell-based, doxorubicin co-treatment, pilot screen (AID 601). Conditions: CellTiter-Glo, 72 h, at 10 µM; for differential viability (reversal): stronger effect = higher value.
The mark [7] stands for this setting: H69AR cells + 2 uM doxorubicin, measured here: viability with 2 uM doxorubicin, stronger effect = lower value.
Where [8] appears, read: H69AR cells, compound alone cytotoxicity.

Sequence of Receptor tyrosine-protein kinase erbB-2 (Homo sapiens) (P04626 whole entry, looked up): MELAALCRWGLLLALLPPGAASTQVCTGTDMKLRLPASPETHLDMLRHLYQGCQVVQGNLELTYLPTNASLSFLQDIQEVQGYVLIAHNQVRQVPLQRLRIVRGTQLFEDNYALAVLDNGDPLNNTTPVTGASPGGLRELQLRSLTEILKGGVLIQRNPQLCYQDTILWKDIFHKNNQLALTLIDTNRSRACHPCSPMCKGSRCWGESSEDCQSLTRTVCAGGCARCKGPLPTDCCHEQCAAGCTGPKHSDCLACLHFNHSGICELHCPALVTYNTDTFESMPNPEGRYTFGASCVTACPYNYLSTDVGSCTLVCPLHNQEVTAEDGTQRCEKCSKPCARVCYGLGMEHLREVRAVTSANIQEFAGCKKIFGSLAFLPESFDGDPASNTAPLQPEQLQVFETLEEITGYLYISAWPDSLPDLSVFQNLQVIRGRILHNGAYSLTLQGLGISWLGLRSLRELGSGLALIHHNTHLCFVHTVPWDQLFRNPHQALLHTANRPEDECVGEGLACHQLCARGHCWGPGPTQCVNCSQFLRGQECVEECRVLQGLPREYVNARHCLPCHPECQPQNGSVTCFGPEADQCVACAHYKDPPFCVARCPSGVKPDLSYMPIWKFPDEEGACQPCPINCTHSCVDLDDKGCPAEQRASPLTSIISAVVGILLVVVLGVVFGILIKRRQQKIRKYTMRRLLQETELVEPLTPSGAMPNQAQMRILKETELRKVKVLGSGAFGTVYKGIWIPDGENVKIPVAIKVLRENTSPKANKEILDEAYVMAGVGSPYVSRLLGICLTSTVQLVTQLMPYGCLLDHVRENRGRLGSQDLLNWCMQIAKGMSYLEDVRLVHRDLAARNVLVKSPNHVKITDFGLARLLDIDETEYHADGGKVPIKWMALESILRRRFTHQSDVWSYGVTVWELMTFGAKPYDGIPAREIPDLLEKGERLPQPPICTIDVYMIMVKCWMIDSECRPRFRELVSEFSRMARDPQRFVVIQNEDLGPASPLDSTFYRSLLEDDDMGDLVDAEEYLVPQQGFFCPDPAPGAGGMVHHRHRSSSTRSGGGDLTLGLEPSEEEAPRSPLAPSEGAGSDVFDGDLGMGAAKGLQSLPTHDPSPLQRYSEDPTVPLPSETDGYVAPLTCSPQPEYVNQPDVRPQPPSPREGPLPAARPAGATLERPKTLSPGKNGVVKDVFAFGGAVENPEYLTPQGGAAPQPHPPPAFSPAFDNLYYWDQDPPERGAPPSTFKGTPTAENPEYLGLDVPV

Regarding `C[C@]12CCC(=O)C=C1CC[C@@H]1[C@@H]2CC[C@@]2(C)[C@H]1CC[C@]2(O)C(=O)CO`, the viability in assay [1] was 99%; in assay [3], 99% (inactive); in assay [4], 97.7% (inactive); in assay [5], 92.8% (inactive); in assay [6] (setting [7]) it was 99.4%; in assay [6] (setting [8]), 92.8%. Also, the Her2 level in assay [2] is 142% (inactive). Besides, the differential viability (reversal) in assay [6] (H69AR cells + 2 uM doxorubicin) was -6.52% (inactive).

With `COc1ccc(C2CNC(=O)C2)cc1OC1CCCC1` (stereo not drawn), the viability in assay [1] is 115%; in assay [3], 115% (inactive); in assay [4], 114% (inactive); in assay [5], 109% (inactive); in assay [6] (setting [7]) it was 90.6%; in assay [6] (setting [8]) it was 109%. The Her2 level in assay [2] is 121% (inactive). In addition, the differential viability (reversal) in assay [6] (H69AR cells + 2 uM doxorubicin) was 18.8% (inactive).

`C[C@H]1C[C@H]2[C@@H]3CCC4=CC(=O)C=C[C@]4(C)[C@@]3(Cl)[C@@H](O)C[C@]2(C)[C@@]1(O)C(=O)CO`: the viability in assay [1] was 110%; in assay [3], 110% (inactive); in assay [4], 91.4% (inactive); in assay [5], 97.5% (inactive); in assay [6] (setting [7]), 103%; in assay [6] (setting [8]) it was 97.5%. Further, the Her2 level in assay [2] was 112% (inactive). Moreover, the differential viability (reversal) in assay [6] (H69AR cells + 2 uM doxorubicin) was -5.3% (inactive).

As for `COc1ccc(CN(CCN(C)C)c2ccccn2)cc1`, the viability is 91% in assay [1]; 91% (inactive) in assay [3]; 97.4% (inactive) in assay [4]; 93.9% (inactive) in assay [5]; 74.4% in assay [6] (setting [7]); 93.9% in assay [6] (setting [8]). In addition, the Her2 level in assay [2] was 104% (inactive). In addition, the differential viability (reversal) in assay [6] (H69AR cells + 2 uM doxorubicin) was 19.5% (inactive).

Consider `CCN1CCN(c2cc3c(cc2F)c(=O)c(C(=O)O)cn3C2CC2)CC1`, for which the viability in assay [1] is 103%; in assay [3], 103% (inactive); in assay [4], 98.3% (inactive); in assay [5], 92% (inactive); in assay [6] (setting [7]), 88.8%; in assay [6] (setting [8]) it was 92%. The Her2 level in assay [2] is 98.5% (inactive). In assay [6] (H69AR cells + 2 uM doxorubicin), the differential viability (reversal) was 3.18% (inactive).

On to `O=C(O)Cc1cc(I)c(Oc2ccc(O)c(I)c2)c(I)c1`, for which the viability in assay [1] was 89%; in assay [3], 89% (inactive); in assay [4] it was 76% (inactive); in assay [5], 96.3% (inactive); in assay [6] (setting [7]) it was 100%; in assay [6] (setting [8]), 96.3%. Further, the Her2 level in assay [2] is 106% (inactive). The differential viability (reversal) in assay [6] (H69AR cells + 2 uM doxorubicin) was -4.12% (inactive).

Consider `CCCCCCCC(=O)OCC(=O)[C@@]1(O)CC[C@H]2[C@@H]3CCC4=CC(=O)CC[C@]4(C)[C@H]3[C@@H](O)C[C@@]21C`, for which the viability is 120% in assay [1]; 120% (inactive) in assay [3]; 97.6% (inactive) in assay [4]; 102% (inactive) in assay [5]; 107% in assay [6] (setting [7]); 102% in assay [6] (setting [8]). In addition, in assay [2], the Her2 level is 102% (inactive). In addition, the differential viability (reversal) in assay [6] (H69AR cells + 2 uM doxorubicin) is -5.05% (inactive).

For `CCCC(CCC)C(=O)OC1C[C@H]2CC[C@@H](C1)[N+]2(C)C` (stereo partly drawn), the viability in assay [1] was 112%; in assay [3], 112% (inactive); in assay [4] it was 108% (inactive); in assay [5], 94% (inactive); in assay [6] (setting [7]), 85%; in assay [6] (setting [8]), 94%. The Her2 level in assay [2] is 95.5% (inactive). Further, in assay [6] (H69AR cells + 2 uM doxorubicin), the differential viability (reversal) was 9.01% (inactive).

As for `Nc1ccc(S(=O)(=O)Nc2ncccn2)cc1`, the viability in assay [1] is 96.5%; in assay [3], 96.5% (inactive); in assay [4] it was 91.4% (inactive); in assay [5], 104% (inactive); in assay [6] (setting [7]), 98.7%; in assay [6] (setting [8]), 104%. Moreover, the Her2 level in assay [2] was 100% (inactive). The differential viability (reversal) in assay [6] (H69AR cells + 2 uM doxorubicin) is 5.02% (inactive).

Turning to `CC(C)C[C@H](NC(=O)[C@@H]1O[C@H]1C(=O)O)C(=O)NCCCCN=C(N)N`, the viability in assay [1] is 100%; in assay [3], 100% (inactive); in assay [4], 86% (inactive); in assay [5] it was 100% (inactive); in assay [6] (setting [7]), 103%; in assay [6] (setting [8]), 100%. In addition, the Her2 level in assay [2] was 104% (inactive). In assay [6] (H69AR cells + 2 uM doxorubicin), the differential viability (reversal) is -2.29% (inactive).

With `NS(=O)(=O)c1cc2c(cc1Cl)NC(C1C[C@H]3C=C[C@@H]1C3)NS2(=O)=O` (stereo partly drawn), the viability was 110% in assay [1]; 110% (inactive) in assay [3]; 88.3% (inactive) in assay [4]; 92.7% (inactive) in assay [5]; 104% in assay [6] (setting [7]); 92.7% in assay [6] (setting [8]). Besides, in assay [2], the Her2 level was 130% (inactive). For the same molecule, in assay [6] (H69AR cells + 2 uM doxorubicin), the differential viability (reversal) is -10.8% (inactive).

Consider `O=C(O)c1cccnc1Nc1cccc(C(F)(F)F)c1`, for which the viability in assay [1] was 100%; in assay [3], 100% (inactive); in assay [4], 86.4% (inactive); in assay [5], 108% (inactive); in assay [6] (setting [7]), 94.5%; in assay [6] (setting [8]), 108%. Moreover, the Her2 level in assay [2] was 98.5% (inactive). Further, the differential viability (reversal) in assay [6] (H69AR cells + 2 uM doxorubicin) was 13.5% (inactive).

With `N[C@@H](Cc1cc(I)c(Oc2ccc(O)c(I)c2)c(I)c1)C(=O)O`, the viability was 100% in assay [1]; 100% (inactive) in assay [3]; 86.9% (inactive) in assay [4]; 97.6% (inactive) in assay [5]; 90.8% in assay [6] (setting [7]); 97.6% in assay [6] (setting [8]). The Her2 level in assay [2] was 87% (inactive). The differential viability (reversal) in assay [6] (H69AR cells + 2 uM doxorubicin) is 6.87% (inactive).

`COc1ccc(-c2coc3cc(O)cc(O)c3c2=O)cc1`: the viability in assay [1] was 118%; in assay [3], 118% (inactive); in assay [4], 84.2% (inactive); in assay [5], 68.8% (inactive); in assay [6] (setting [7]), 95.8%; in assay [6] (setting [8]) it was 68.8%. Further, in assay [2], the Her2 level is 99% (inactive). Further, the differential viability (reversal) in assay [6] (H69AR cells + 2 uM doxorubicin) was -27% (inactive).

Take `CCCC(=O)O[C@]1(C(=O)CCl)[C@@H](C)C[C@H]2[C@@H]3CCC4=CC(=O)C=C[C@]4(C)[C@@]3(F)C(=O)C[C@@]21C`: the viability in assay [1] is 88.5%; in assay [3], 88.5% (inactive); in assay [4] it was 81.2% (inactive); in assay [5], 87.8% (inactive); in assay [6] (setting [7]) it was 81.4%; in assay [6] (setting [8]), 87.8%. The Her2 level in assay [2] was 122% (inactive). Moreover, the differential viability (reversal) in assay [6] (H69AR cells + 2 uM doxorubicin) was 6.43% (inactive).

Consider `CN(C)CCOC(c1ccccc1)c1ccccc1` (tested in a mixture with another compound), for which the viability is 93.5% in assay [1]; 93.5% (inactive) in assay [3]; 98.9% (inactive) in assay [4]; 103% (inactive) in assay [5]; 83.7% in assay [6] (setting [7]); 103% in assay [6] (setting [8]). Moreover, in assay [2], the Her2 level is 106% (inactive). Besides, in assay [6] (H69AR cells + 2 uM doxorubicin), the differential viability (reversal) was 19.3% (inactive).

Regarding `S=C(N=Nc1ccccc1)NNc1ccccc1`, the viability in assay [1] is 118%; in assay [3] it was 118% (inactive); in assay [4], 80% (inactive); in assay [5] it was 81.4% (inactive); in assay [6] (setting [7]) it was 88%; in assay [6] (setting [8]), 81.4%. Further, in assay [2], the Her2 level is 90% (inactive). Besides, in assay [6] (H69AR cells + 2 uM doxorubicin), the differential viability (reversal) was -6.66% (inactive).

On to `CCCC(=O)O[C@]1(C(=O)COC(C)=O)CC[C@H]2[C@@H]3C[C@H](F)C4=CC(=O)C=C[C@]4(C)[C@@]3(F)[C@@H](O)C[C@@]21C`, for which the viability in assay [1] is 95%; in assay [3], 95% (inactive); in assay [4], 96.9% (inactive); in assay [5], 95.6% (inactive); in assay [6] (setting [7]), 104%; in assay [6] (setting [8]) it was 95.6%. Moreover, the Her2 level in assay [2] is 97.5% (inactive). Further, in assay [6] (H69AR cells + 2 uM doxorubicin), the differential viability (reversal) was -8.84% (inactive).

Regarding `Nc1ccc2[nH]ncc2c1`, the viability was 80.5% in assay [1]; 80.5% (inactive) in assay [3]; 84.1% (inactive) in assay [4]; 100% (inactive) in assay [5]; 107% in assay [6] (setting [7]); 100% in assay [6] (setting [8]). The Her2 level in assay [2] is 106% (inactive). For the same molecule, the differential viability (reversal) in assay [6] (H69AR cells + 2 uM doxorubicin) was -6.96% (inactive).

With `CC(C[N+](C)(C)C)OC(N)=O` (stereo not drawn), the viability in assay [1] was 101%; in assay [3], 101% (inactive); in assay [4] it was 97.5% (inactive); in assay [5] it was 99.4% (inactive); in assay [6] (setting [7]) it was 98.3%; in assay [6] (setting [8]), 99.4%. For the same molecule, in assay [2], the Her2 level is 114% (inactive). Also, the differential viability (reversal) in assay [6] (H69AR cells + 2 uM doxorubicin) is 1.13% (inactive).

On to `Cc1cccc(Nc2ccccc2C(=O)O)c1C`, for which the viability in assay [1] is 85%; in assay [3] it was 85% (inactive); in assay [4], 65.7% (inactive); in assay [5] it was 99.4% (inactive); in assay [6] (setting [7]), 103%; in assay [6] (setting [8]), 99.4%. In addition, the Her2 level in assay [2] was 105% (inactive). The differential viability (reversal) in assay [6] (H69AR cells + 2 uM doxorubicin) was -3.9% (inactive).
